The results in this text go back to ChEMBL document CHEMBL1131724, “The structure-based design and synthesis of selective inhibitors of Trypanosoma cruzi dihydrofolate reductase” (Bioorg Med Chem Lett, 1999).

Experiment [1] can be described thus: In vitro activity against the amastigote stage of the parasite cultured in mouse fibroblasts (L-6 cells). Format: functional, cell-based. In a few lines:
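L-6 mouse fibroblasts seeded, infected next day with trypomastigote T. cruzi expressing beta-galactosidase; after two days medium replaced with serial drug dilutions; four-day incubation; chlorophenol red beta-D-galactopyranoside substrate added, absorbance read at 540 nm 2-6 h later to quantify parasite growth; IC50 determined.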

For a further experiment, the target named is T1, Dihydrofolate reductase (Homo sapiens, UniProt P00374).
T1 sequence (P00374 whole entry): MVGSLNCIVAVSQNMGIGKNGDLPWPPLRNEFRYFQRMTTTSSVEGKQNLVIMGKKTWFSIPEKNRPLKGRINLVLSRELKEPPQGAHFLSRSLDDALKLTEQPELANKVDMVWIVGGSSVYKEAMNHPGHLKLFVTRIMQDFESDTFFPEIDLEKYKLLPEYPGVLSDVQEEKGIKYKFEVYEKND
The experiment is described as follows: Inhibitory activity against dihydrofolate reductase in humans.

Experiment [2] can be described thus: Selectivity for Trypanosoma cruzi dihydrofolate reductase compared to human dihydrofolate reductase.

Usually IC50 stands for the point on the concentration scale where inhibition reaches its midpoint. Read a low IC50 as greater potency in that assay. In general, Ki refers to a dissociation constant, usually derived from enzyme kinetics or from competition with a known ligand.

Molecule `Nc1nc(N)c2nc(CN(CCCC(=O)O)c3ccc(C(=O)NC(CCC(=O)O)C(=O)O)cc3)cnc2n1` (stereo not given) gave an IC50 in experiment [1] above 171 µM.
Still for that read-out and setting: the figure for `CCOC(=O)CCCN(Cc1cnc2nc(N)nc(N)c2n1)c1ccc(C(=O)NC(CCC(=O)OCC)C(=O)OCC)cc1` (stereo not given) is 61 µM.
The molecule `CCOC(=O)CCCCN(Cc1cnc2nc(N)nc(N)c2n1)c1ccc(C(=O)NC(CCC(=O)OCC)C(=O)OCC)cc1` (stereo not given) came in with a Ki on Dihydrofolate reductase of 0.453 µM. Also, the IC50 in experiment [1] stood at 38.8 µM. The Selectivity in experiment [2] stood at 9.9.
Molecule `CN(Cc1cnc2nc(N)nc(N)c2n1)c1ccc(C(=O)N[C@@H](CCC(=O)O)C(=O)O)cc1` [METHOTREXATE] displayed a concentration for half-maximal inhibition (IC50) in experiment [1] of 9.2 µM.
In turn, `Nc1nc(N)c2nc(CN(CCCCC(=O)O)c3ccc(C(=O)NC(CCC(=O)O)C(=O)O)cc3)cnc2n1` (stereo not given) had a Ki on Dihydrofolate reductase of 0.00145 µM. For the same molecule, the IC50 in experiment [1] is above 167 µM. In experiment [2], the Selectivity was 11.1.
For `Nc1nc(N)c2nc(CN(CCCCCC(=O)O)c3ccc(C(=O)NC(CCC(=O)O)C(=O)O)cc3)cnc2n1` (stereo not given), in that order: 0.00163 µM, 11.5 µM and 8.9.
On the same counts, the results for `CCOC(=O)CCCCCN(Cc1cnc2nc(N)nc(N)c2n1)c1ccc(C(=O)NC(CCC(=O)OCC)C(=O)OCC)cc1` (stereo not given) are 0.485 µM, 53.5 µM and 8.71.
